Converted amounts (≈) assume the structure as drawn.
What was measured:
Streptococcus pyogenes [1] = assay: Antimicrobial activity against Streptococcus pyogenes iMLS-A isolate A expressing tet(M), tndX gene; format: functional
How it was run: (§1)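 Broth microdilution MICs per CLSI against clinical S. pyogenes isolates carrying erm(B); S. pneumoniae ATCC 49619 as quality control. For some isolates, tetracycline MICs were also read after induction: colonies from overnight brain heart infusion agar were grown on brain heart infusion agar with or without subinhibitory tetracycline (0.05 μg/ml), harvested within 20 h, then tested.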

Streptococcus pyogenes [2] = assay: Antimicrobial activity against tetracycline-susceptible Streptococcus pyogenes iMLS-A isolate expressing erm(B); format: functional; how it was run: as §1
Streptococcus pyogenes [3] = assay: Antimicrobial activity against tetracyclin-resistant Streptococcus pyogenes cMLS isolate expressing erm(B); format: functional
How it was run: (§2)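 Broth microdilution MICs run to CLSI recommendations on clinical erm(B)-carrying S. pyogenes isolates, with S. pneumoniae ATCC 49619 as quality control. In some isolates, tetracycline MICs were also measured on cells grown for no longer than 20 h on brain heart infusion agar, with or without subinhibitory tetracycline (0.05 μg/ml).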

Streptococcus pyogenes [4] = assay: Antimicrobial activity against tetracycline-susceptible Streptococcus pyogenes cMLS isolate expressing erm(B); format: functional; how it was run: as §1
Streptococcus pyogenes [5] = assay: Antimicrobial activity against Streptococcus pyogenes cMLS isolate B expressing tet(M), int, Xis gene; format: functional; how it was run: as §2
Streptococcus pyogenes [6] = assay: Antimicrobial activity against tetracycline-susceptible Streptococcus pyogenes cMLS isolate D expressing tet(M), Xis, tnpA, tnpR gene; format: functional; how it was run: as §1
Streptococcus pyogenes [7] = assay: Antimicrobial activity against tetracycline-susceptible Streptococcus pyogenes cMLS isolate E expressing tet(M), tndX gene; format: functional; how it was run: as §1
Streptococcus pyogenes [8] = assay: Antimicrobial activity against tetracycline-susceptible Streptococcus pyogenes cMLS isolate F; format: functional; how it was run: as §1
Streptococcus pyogenes [9] = assay: Antimicrobial activity against tetracycline-susceptible Streptococcus pyogenes cMLS isolate G expressing tnpA, tnpR gene; format: functional; how it was run: as §1
Streptococcus pyogenes [10] = assay: Antimicrobial activity against erythromycin-resistant Streptococcus pyogenes A-3 transconjugated with erm(B) and tet(M) genes; format: functional
How it was run: (§3)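 Transconjugants came from membrane-filter mating of the donor strain into recipient S. pyogenes 12RF (rifampin- and fusidic acid-resistant), done at least three times, and were confirmed by PCR to carry erm(B) and tet(M). MICs were then determined by broth microdilution to CLSI recommendations, with S. pneumoniae ATCC 49619 as quality control.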

Streptococcus pyogenes [11] = assay: Antimicrobial activity against erythromycin-resistant Streptococcus pyogenes B-83 transconjugated with erm(B) and tet(M) genes; format: functional; how it was run: as §3
Streptococcus pyogenes [12] = assay: Antimicrobial activity against erythromycin-resistant Streptococcus pyogenes C-105 transconjugated with erm(B) and tet(M) genes; format: functional; how it was run: as §3
Streptococcus pyogenes [13] = assay: Antimicrobial activity against tetracyclin-resistant Streptococcus pyogenes C-105 transconjugated with erm(B) and tet(M) genes; format: functional; how it was run: as §3
Streptococcus pyogenes [14] = assay: Antimicrobial activity against erythromycin-resistant Streptococcus pyogenes D-112 transconjugated with erm(B) and tet(M) genes; format: functional; how it was run: as §3
Streptococcus pyogenes [15] = assay: Antimicrobial activity against erythromycin-resistant Streptococcus pyogenes E-115 transconjugated with erm(B) and tet(M) genes; format: functional; how it was run: as §3
Streptococcus pyogenes [16] = assay: Antimicrobial activity against tetracycline-resistant Streptococcus pyogenes cMLS isolate C expressing tet(M), Xis, tnpA, tnpR gene

| Compound | MIC (Streptococcus pyogenes [1]) [µg/mL] | MIC (Streptococcus pyogenes [2]) [µg/mL] | MIC (Streptococcus pyogenes [3]) [µg/mL] | MIC (Streptococcus pyogenes [4]) [µg/mL] | MIC (Streptococcus pyogenes [5]) [µg/mL] | MIC (Streptococcus pyogenes [6]) [µg/mL] | MIC (Streptococcus pyogenes [7]) [µg/mL] | MIC (Streptococcus pyogenes [8]) [µg/mL] | MIC (Streptococcus pyogenes [9]) [µg/mL] | MIC (Streptococcus pyogenes [10]) [µg/mL] | MIC (Streptococcus pyogenes [11]) [µg/mL] | MIC (Streptococcus pyogenes [12]) [µg/mL] | MIC (Streptococcus pyogenes [13]) [µg/mL] | MIC (Streptococcus pyogenes [14]) [µg/mL] | MIC (Streptococcus pyogenes [15]) [µg/mL] | MIC (Streptococcus pyogenes [16]) [µg/mL] |
| --- | --- | --- | --- | --- | --- | --- | --- | --- | --- | --- | --- | --- | --- | --- | --- | --- |
| CN(C)[C@@H]1C(O)=C(C(N)=O)C(=O)[C@@]2(O)C(O)=C3C(=O)c4c(O)cccc4[C@@](C)(O)[C@H]3C[C@@H]12 [TETRACYCLINE] | 0.125 (≈ 0.281 µM) | ≤ 0.125 | 32 (≈ 72 µM) | ≤ 0.125 | 32 (≈ 72 µM) | 0.125 (≈ 0.281 µM) | 0.125 (≈ 0.281 µM) | 0.125 (≈ 0.281 µM) | 0.125 (≈ 0.281 µM) | 0.25 (≈ 0.563 µM) | 32 (≈ 72 µM) | 32 (≈ 72 µM) | 32 (≈ 72 µM) | 0.25 (≈ 0.563 µM) | 0.25 (≈ 0.563 µM) | 32 (≈ 72 µM) |
| CC[C@H]1OC(=O)[C@H](C)[C@@H](O[C@H]2C[C@@](C)(OC)[C@@H](O)[C@H](C)O2)[C@H](C)[C@@H](O[C@@H]2O[C@H](C)C[C@H](N(C)C)[C@H]2O)[C@](C)(O)C[C@@H](C)C(=O)[C@H](C)[C@@H](O)[C@]1(C)O [ERYTHROMYCIN] |  |  |  |  |  |  |  |  |  | > 128 | > 128 | > 128 | > 128 | > 128 | > 128 |  |

Reference: ChEMBL document CHEMBL1147109, “Genetic elements carrying erm(B) in Streptococcus pyogenes and association with tet(M) tetracycline resistance gene” (2007)
